Bioassay records as filed in PubChem.
Mdm2-MdmX inh: disrupts the human Mdm2-MdmX interaction | AID 485346 | SaOS-2 split-luciferase Mdm2/MdmX complementation, luminescence | O15151+Q00987 | inhibition, % at 8 µM | 3% of 330,000 active;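 active = inhibition of at least 50% at 8 µM in the primary screen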
Calb FLC: C. albicans growth modulation with fluconazole. C. albicans CaCi-2 (fluconazole-resistant clinical isolate) + fluconazole, Alamar Blue growth, 48 h. growth inhibition, % (no concentration beside the values). 0.57% of 300,000 active;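 active = growth inhibition above about 58% in most replicates, limit read from the data, passing the limit was not always enough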;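 note: all wells also contain fluconazole at 8 µg/ml as a sub-toxic cotreatment; 0% = median of DMSO wells and 100% = median of geldanamycin control wells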
SKKanGAS inh: blocks kanamycin growth of S. pyogenes SKKanGAS strain; inhibition, % at 7.5 µM; AID 1662; BacTiter-Glo, 6 h; 1.3% of 300,000 active;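 active = mean replicate score, as percent of positive control median, at least 50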;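 note: strain carries kanamycin resistance gene driven by streptokinase promoter and grows in 40 µg/ml kanamycin; loss of luminescence reflects streptokinase promoter inhibition or plain growth inhibition; 0% = median of DMSO wells and 100% = positive control at its reference dose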
Beta cell apopt: beta cell apoptosis inhibition; INS-1E cytokine-induced death, ATP luminescence, 48 h; percent of positive-control rescue, neutral wells zero; protection from apoptosis, % (concentration not given with the values); 0.8% of 300,000 active;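 active = Every replicate reaches about 75%, or at least half do and their mean reaches it too, limit read from the data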;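 note: 0% = cytokine-treated negative control wells and 100% = positive control rescue; higher means more ATP so stronger rescue from cytokine killing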
T cruzi repl: T. cruzi replication inhibition. 1.4% of 300,000 active. AID 1885. inhibition, % (no concentration beside the values). T. cruzi beta-gal in NIH3T3, luminescence, 90 h;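 active = mean inhibition across valid replicates above about 55%, limit read from the data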;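 note: signal also drops with host cell toxicity which is not excluded here; 0% = plate median of DMSO wells and 100% = zero luminescence signal; higher percent means less beta-gal luminescence so fewer parasites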
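compound dosing = single 50 nL compound addition per well in DMSO | material = NIH/3T3 host cells with β-galactosidase reporter T. cruzi | input = 5,000 host fibroblasts per well | timing = ≥90 h infection period, 3 h prior cell attachment | read-out basis = percent inhibition of parasite-derived β-gal signal | detection = GalScreen β-gal luminescence, detergent lysis, 60 min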
CSC inhib: cancer stem cell inhibition; cancer stem cell-like cells viability, luminescence; inhibition, % at 7.5 µM; 1.1% of 300,000 active; AID 2717; in the data active = inhibition above about 75%; tested in HMLE shEcad cells
* = called active by the depositor; ? = inconclusive; · = no result given. Most compounds without a hit are left out; they make up all but 5.7% or so of the library.

SMILES	Mdm2-MdmX inh	Calb FLC	SKKanGAS inh	Beta cell apopt	T cruzi repl	CSC inhib
CCOC(=O)Cc1csc(NC(=O)CSc2nnc(-c3ccc(NS(=O)(=O)CC)cc3)o2)n1	9	85*	6	-5	0	-10
O=C(COC(=O)C1C2CC3OC(=O)C1C3C2)Nc1ccc(Cl)cc1 (stereo not given)	-20	-5	-5	-1	0	-3
Cc1ccc(C(=O)N2CCOCC2)cc1S(=O)(=O)N1CCOCC1	-10	1	51*	·	-3	-6
O=[N+]([O-])c1ccc(O)c(Nc2ncnc3ccc(Br)cc23)c1	35	85*	51*	22	8	72
c1ccc(C(c2c[nH]c3ccccc23)c2c[nH]c3ccccc23)nc1	-10	4	76*	4	18	-8
COc1ccccc1CNC(=O)CCNS(=O)(=O)c1cc(Br)cnc1N	1	-15	2	-9	16	3
COc1ccc(-n2c(SCc3ccc([N+](=O)[O-])cc3)nnc2-c2ccc(C)cc2)cc1	-3	7	-2	9	70*	14
CC(C)(C)c1ccc(C(=O)CC(=O)c2cc(Cl)ccc2O)cc1	37	106*	91*	28	23	3
Cc1ccc(S(=O)(=O)N(C)C)cc1NC(=O)CSc1nc2ncc(Cl)cc2[nH]1	3	·	·	·	·	·
Cc1ccccc1C(=O)N1CCN(c2ccc(NC(=O)c3ccc4c(c3)OCO4)cc2)CC1	22	-4	9	4	12	77*
Cc1ccc(S(=O)(=O)c2cc3c(=O)n4ccccc4nc3n(C3CCCCC3)c2=N)cc1	33	20	21	-13	23	-13
CCc1ccc(NC(=O)CSc2nc3ccccc3nc2N2CCCCC2)cc1	37	-19	0	17	27	9
COc1ccc([C@H]2CC(=O)C=C(c3ccc(C(=O)O)cc3)C2)cc1OC	15	·	·	3	·	-4
Cc1[nH]n(C(C)(C)C)c(=O)c1Sc1ccc(Cl)cc1	26	29	-3	-13	61*	3
O=c1c2c(nc3c(-c4ccccc4)c[nH]n13)CCC2	-2	-2	16	5	-7	4
COc1ccccc1C(=O)Nc1nnc(S(=O)(=O)N2CCN(c3ccc(F)cc3)CC2)s1	4	3	54*	5	4	10
Cc1ccc(S(=O)(=O)N2CCN(C(=O)COC(=O)Cc3ccc(Cl)cc3)CC2)c(C)c1	33	·	·	-7	·	·
Cc1ccc(-c2nc3ccccc3[nH]2)cc1NC(=O)c1sc2cc(Cl)ccc2c1Cl	46	-5	8	3	60*	5
CCCc1c(C(=O)NNc2ccc(C)cc2)cnn1-c1ccccc1	5	-6	31	-9	11	93*
CC(C)C1=CC(=Nc2ccc(S(N)(=O)=O)cc2)C=C(C(C)C)C1=O	28	0	8	-10	-6	-19
O=C(/C=C/NNC(=O)c1ccccc1)c1ccc([N+](=O)[O-])cc1	41	?	13	95*	61*	20
O=S(=O)(NCC1(N2CCOCC2)CCCCC1)c1ccc(F)c(F)c1F	7	-3	0	3	2	·
CN(Cc1cc([N+](=O)[O-])c2cccnc2c1O)C1CCCCC1	4	2	9	-2	-22	0
O=C(COc1ccc(Cl)cc1)Nc1cc(NC(=O)COc2ccc(Cl)cc2)cc(C(=O)O)c1	15	0	25	-4	11	0
Cc1nnc(SCC(=O)c2c[nH]c3ccccc23)n1C1CC1	9	·	·	-16	·	·
SMILES	Mdm2-MdmX inh	Calb FLC	SKKanGAS inh	Beta cell apopt	T cruzi repl	CSC inhib
COc1ccc(C(=O)C2CCCN(Cc3sc(N4CCCC4)nc3Cl)C2)c(OC)c1 (stereo not given)	16	-50	5	10	63*	0
Cc1sc2ncnc(N3CCC(C(=O)Nc4ccc(Cl)cc4Cl)CC3)c2c1C	23	7	50*	-3	-5	-3
COc1ccc(/C=C/C(=O)OCC(=O)NC2CCCC2)cc1OC	3	·	·	-2	·	-8
COC(=O)c1c(NC(=O)CC2SC(N)=NC2=O)sc2c1CCC(C)C2 (stereo not given)	21	12	5	-9	12	10
COc1ccc(CCn2c(SCCN3CCCCC3)nc3ccccc3c2=O)cc1OC	20	-19	-6	1	67*	-13
CCN1CCN(C(c2cccc(OC)c2OC)c2nnnn2Cc2ccco2)CC1 (stereo not given)	6	-5	-2	-2	-6	-2
